MEKK3 PB1 HTS = raises or lowers MEK5 binding to the human MEKK3 PB1 domain; bead-based flow cytometry, Alexa488-MEK5 binding to MEKK3; actives lie on both sides; 0 = blocked by unlabeled MEK5, 100 = vehicle; binding response (% of control), % at 10 µM; 290,000 tested, 1.4% active; AID 1529;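 active means binding response more than 3 SD above or below the average of its plate-row segment, actives on both sides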;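 further: Alexa488 bead fluorescence after subtracting the streptavidin-only scavenger bead signal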
Target sequence (Q99759 whole entry, looked up, the tested form may be a part): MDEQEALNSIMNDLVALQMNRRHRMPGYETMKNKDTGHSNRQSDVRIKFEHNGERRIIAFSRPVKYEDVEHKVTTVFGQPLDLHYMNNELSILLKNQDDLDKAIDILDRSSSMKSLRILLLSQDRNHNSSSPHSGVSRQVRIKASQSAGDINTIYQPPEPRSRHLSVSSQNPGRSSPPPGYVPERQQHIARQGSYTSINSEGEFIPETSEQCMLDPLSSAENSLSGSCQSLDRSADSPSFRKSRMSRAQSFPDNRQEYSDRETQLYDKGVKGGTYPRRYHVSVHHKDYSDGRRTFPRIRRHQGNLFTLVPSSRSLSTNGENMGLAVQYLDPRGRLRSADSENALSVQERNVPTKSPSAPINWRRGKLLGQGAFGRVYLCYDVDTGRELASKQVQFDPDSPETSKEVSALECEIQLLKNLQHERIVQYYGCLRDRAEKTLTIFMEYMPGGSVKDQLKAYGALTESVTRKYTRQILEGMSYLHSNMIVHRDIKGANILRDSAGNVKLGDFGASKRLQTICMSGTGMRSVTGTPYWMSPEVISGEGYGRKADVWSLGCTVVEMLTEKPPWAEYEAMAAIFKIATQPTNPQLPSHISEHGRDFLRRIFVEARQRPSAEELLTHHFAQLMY
MEKK2mut PB1 HTS = signal of MEK5 binding to mutant human MEKK2 PB1 domain. bead flow cytometry, Alexa488-MEK5 binding to MEKK2 mutant. percent response, % at 10 µM. 290,000 tested, 0.35% active. AID 1530; in the data active means percent response above about 24%, passing the limit was not always enough
MEKK2 WT-MEK5 = raises or lowers MEK5 binding to wildtype human MEKK2 PB1 domain | AID 1531 | binding response (% of control), % at 10 µM | 290,000 tested, 1.1% active | bead flow cytometry, Alexa488-MEK5 binding to MEKK2 WT; actives lie on both sides; in the data active means binding response below about 67% or above about 130%
Lipid droplet = modulators of hepatic lipid droplet formation. inhibition, % at 6.5 µM. AML12 mouse hepatocytes, oleate lipid droplets, BODIPY imaging. AID 1656. 240,000 tested, 0.4% active;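 active means lipid droplet intensity inhibited by at least 50%, with more than 500 cells counted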
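Assay system: AML12 mouse liver cells | Compound: 6.5 µM single-point dosing | Schedule: Overnight exposure | Technique: Fluorescence imaging, 20x objective, two fields per well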
MEKK2wt confirm = raises or lowers MEK5 binding to wildtype human MEKK2, retest. shares compounds with MEKK3 PB1 HTS. bead flow cytometry, Alexa488-MEK5 binding to MEKK2 WT; actives lie on both sides. binding response (% of control), % at 10 µM. 5,900 tested, 2.4% active; in the data active means binding response below about 16% or above about 210%; inactive means in between
MEKK2mut-MEK5 = signal of MEK5 binding to mutant human MEKK2, retest; shares compounds with MEKK3 PB1 HTS; bead flow cytometry, Alexa488-MEK5 binding to MEKK2 mutant; 5,900 tested, 2% active; AID 1893; percent response, % at 10 µM; in the data active means percent response mostly above about 71%, no sharp cut-off; inactive means mostly below about 38%;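 further: higher means compound restores mutant binding toward wildtype level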
MEKK3-MEK5 inh = confirmation of inhibitors of MEK5 binding to human MEKK3; binding response (% of control), % at 10 µM; shares compounds with MEKK3 PB1 HTS; AID 1894; 5,900 tested, 1.8% active; bead flow cytometry, Alexa488-MEK5 binding to MEKK3; active compounds read low;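 active means binding response below 72% of control, or above a set upper limit, though filed actives all read lower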;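 further: 100% = DMSO only wells and 0% = binding blocked by excess unlabeled MEK5; lower values mean stronger disruption of MEK5 binding to MEKK3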
* marks the source's active call; other numbers are inactive results; x = no result given; [ ] = remark or other dose. This is a sample that favours compounds with a hit; in the whole collection about 2.6% have one here.

SMILES	MEKK3 PB1 HTS	MEKK2mut PB1 HTS	MEKK2 WT-MEK5	Lipid droplet	MEKK2wt confirm	MEKK2mut-MEK5	MEKK3-MEK5 inh
Cc1cn(CCC(=O)Nc2ccccc2N2CCOCC2)c2ccccc12	89	-18	84	-37	x	x	x
CC(=O)Nc1nnc(-c2ccccn2)o1	134*	0	103	2	100	8	99
CC(C)[C@H](NC(=O)[C@H](Cc1ccccc1)n1c(=O)[nH]c2ccccc2c1=O)C(=O)N1CCC[C@H]1C(=O)O	102	3	102	9	x	x	x
Cc1ccc(OCC(O)CNS(=O)(=O)c2ccccc2C(=O)O)cc1 (configuration not stated)	71*[inhibitor]	-4	90	10	100	2	102
Cc1ccc(-n2c(C)nn(CC3CC3)c2=O)cc1	97	-3	97	4	x	x	x
O=c1[nH]nc(CNc2ccc(OC(F)(F)F)cc2)c2ccccc12	39*[inhibitor]	-17	50	-2	100	-4	104
CCOP(=O)(c1ccccc1)C(O)c1ccc(F)cc1 (configuration not stated)	144*	0	107	0	61	-16	86
Cc1cc(C)cc(NS(=O)(=O)c2ccc(NC(=O)C3CCCCC3C(=O)O)cc2)c1 (configuration not stated)	97	-2	97	6	x	x	x
COc1ccc(C(=O)Nc2c(N)nc(SCC(=O)N3CCCCCC3)[nH]c2=O)cc1OC	108	8	110	6	x	x	x
CC1CC(=O)C2=C(C1)Nc1ccccc1SC2c1ccc(F)cc1 (configuration not stated)	130*	1	106	0	99	2	106
COc1ccc(NC(=O)CCC(=O)OCC(=O)c2ccc(Oc3ccc([N+](=O)[O-])cc3)cc2)cc1	113	1	105	8	x	x	x
C/C(=C\c1ccccc1)CN1CCC(C(=O)N2CCC(C)CC2)CC1	99	7	95	-2	x	x	x
CC(C)(C)c1ccc(C(=O)NCCC(=O)NCc2cccs2)cc1	98	-8	101	-46	x	x	x
CCc1ccc(OC(=O)Nc2ccccc2)cc1	102	8	112	-14	x	x	x
CCc1cccc(NC(=O)C2CCCN2S(=O)(=O)c2ccc3c(c2)n(C)c(=O)c(=O)n3C)c1 (configuration not stated)	71*[inhibitor]	-15	70	-25	127	20	108
CC(C)C(=O)Nc1nnc(SCC(=O)NCc2ccco2)s1	139*	0	106	12	104	4	103
Clc1cc2c(c(CSc3nc4ccccc4n4cccc34)c1)OCOC2	94	-13	91	-11	x	x	x
O=C(N/N=C/c1ccncc1)c1ccccc1[N+](=O)[O-]	99	6	105	18	x	x	x
CC(C)(C)c1ccc(/C=C/C(=O)c2ccc(NC3=NCCCS3)cc2)cc1	109	32	139*	17	149	21	105
CC[n+]1c(/C=C/N(C)c2ccccc2)oc2ccccc21	72*[inhibitor]	-1	99	-17	103	3	103
FC(F)Sc1ccc(NC(=S)NC2CCC(NC(=S)Nc3ccc(SC(F)F)cc3)CC2)cc1 (configuration not stated)	112	9	145*	1	131	12	104
CCOC1=NN(c2ncc(C(F)(F)F)cc2Cl)C(=O)/C1=C/N(C)C	62	-15	55	9	x	x	x
CCCCCCc1cc2cc(-c3nnc(-c4ccccc4O)o3)c(=O)oc2cc1O	101	5	71*[inhibitor]	x	100	-1	108
COc1ccc2cc(C(N)=O)/c(=N/NC(=O)c3ccco3)oc2c1	81	-1	101	-3	x	x	x
Cc1[nH]c2ccccc2c1SCC(=O)O	87	-2	96	8	x	x	x
SMILES	MEKK3 PB1 HTS	MEKK2mut PB1 HTS	MEKK2 WT-MEK5	Lipid droplet	MEKK2wt confirm	MEKK2mut-MEK5	MEKK3-MEK5 inh
CCCCNC(=S)N(C)/N=C/c1ccc(OCC(=O)Nc2ccc(OC)cc2)c(OC)c1	142*	-1	107	-13	108	2	101
COc1ccc(Cl)cc1NC(=O)NCCN1CCCCC1	103	3	106	6	x	x	x
O=C(Nc1ccc(O)cc1)/C(=C\c1ccncc1)NC(=O)c1ccccc1	100	-5	94	-36	x	x	x
S=C(Nc1ccccc1)N1CCCCCC1	105	3	110	x	x	x	x
CC(C)C(NS(=O)(=O)c1c(Cl)cccc1Cl)C(=O)OCC(=O)c1c[nH]c2ccccc12 (configuration not stated)	77	76*	-2.0*	-36	105	9	102
O=S(=O)(c1ccc2c(c1)OCCO2)N1CCN(c2cccc(Cl)c2)CC1	81*[inhibitor]	-17	87	4	98	-8	101
CC1CC2=C(C(=O)O1)C(c1ccc(Cl)cc1)Nc1ccccc1N2 (configuration not stated)	71*[inhibitor]	-1	91	-10	104	8	104
Cc1ccc(C(=O)C2(C)C3c4cc(Br)ccc4OC(=O)C32C(=O)c2ccco2)cc1 (configuration not stated)	24*[inhibitor]	-42	39*[inhibitor]	x	96	-6	96
COc1cccc(/C=N/NC(=O)Cn2ccnc2C)c1	142*	0	106	-2	87	-5	91
Cc1c(C)n(CCN(C)C)c2ccc(C(=O)OCCN(C)C)cc12	103	8	110	-8	x	x	x
N/C(Cc1cccc2ccccc12)=N\OC(=O)c1ccc(Br)o1	99	-1	96	-9	x	x	x
O=C(c1c(F)c(F)c(F)c(F)c1F)N1CCc2ccccc21	104	2	92	x	x	x	x
COC(=O)CCC(=O)OC1(C)C(=O)C=C2C=C(C3CC3)N(CCN3CCOCC3)C=C2C1=O (configuration not stated)	119	4	143*	2	108	6	104
Cc1ccc2c(c1)c1c(n2CC(O)Cn2c(C)nc3ccccc32)CCCC1 (configuration not stated)	108	27*	133	x	123	14	105
Cc1ccc(/C=C2\CCC3=C2OC(N)=C(C#N)C3c2ccc(C)cc2)cc1 (configuration not stated)	118	108*	101	x	92	-17	95
CN(CC#CC(O)(c1ccccc1)c1ccccc1)C(C)(C)C	90	-5	94	8	x	x	x
CCCC(=O)NC(=S)Nc1nc(-c2ccc(OC)cc2)cs1	137*	1	104	-2	100	1	109
NC(=O)c1c(NC(=O)Cn2cc([N+](=O)[O-])cn2)sc2c1CCCC2	95	270*	x	16	101	7	103
Cc1cc(C)n(CC(=O)NNC(=O)C2CC(=O)N(Cc3ccccc3Cl)C2)n1 (configuration not stated)	99	4	103	-12	x	x	x
